ABHD4 inh: inhibitors of mouse ABHD4; Q8VD66; purified mABHD4, FP-Rh probe fluorescence polarization; inhibition, % at 8.92 µM; 370,000 tested, 0.54% active; AID 720543;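 active means inhibition exceeding the mean over every tested compound plus 3 SD, cut at about 30% in these data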;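 further: 0% = plate median of compound wells and 100% = S159A mutant with DMSO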
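Test system: mABHD4 protein; Read-out basis: % inhibition; Incubation: 45 min + 60 min at 25 °C; Repeats: single replicate; Technique: fluorescence polarization with parallel and perpendicular emission, 525/598 nm; Compound: 8.92 µM, single dose; Benchmarks: full inhibition S159A mutant plus DMSO, zero as sample-well median.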
TCR-CD3 inh: human TCR-CD3 binding inhibition; 360,000 tested, 0.37% active; inhibition, % at 9.4 µM; TAMRA-labeled TCR probe fluorescence, biochemical; in the data active means inhibition above about 19%;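 further: recombinant mutant TCR 2C K166C tagged with TAMRA read by polarization; 0% = receptor in buffer alone and 100% = receptor with positive control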
SIAE primary: inhibitors of human sialic acid acetylesterase SIAE; 370,000 tested, 0.69% active; inhibition, % at 9.66 µM; SIAE FP-Rh probe binding, fluorescence polarization;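 active means inhibition above a cutoff: mean of compounds within the control limits plus 3 SD of those, cut at about 17% in these data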;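 further: 0% = plate median of compound wells and 100% = probe without SIAE protein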
Target sequence (Q9HAT2 whole entry, looked up): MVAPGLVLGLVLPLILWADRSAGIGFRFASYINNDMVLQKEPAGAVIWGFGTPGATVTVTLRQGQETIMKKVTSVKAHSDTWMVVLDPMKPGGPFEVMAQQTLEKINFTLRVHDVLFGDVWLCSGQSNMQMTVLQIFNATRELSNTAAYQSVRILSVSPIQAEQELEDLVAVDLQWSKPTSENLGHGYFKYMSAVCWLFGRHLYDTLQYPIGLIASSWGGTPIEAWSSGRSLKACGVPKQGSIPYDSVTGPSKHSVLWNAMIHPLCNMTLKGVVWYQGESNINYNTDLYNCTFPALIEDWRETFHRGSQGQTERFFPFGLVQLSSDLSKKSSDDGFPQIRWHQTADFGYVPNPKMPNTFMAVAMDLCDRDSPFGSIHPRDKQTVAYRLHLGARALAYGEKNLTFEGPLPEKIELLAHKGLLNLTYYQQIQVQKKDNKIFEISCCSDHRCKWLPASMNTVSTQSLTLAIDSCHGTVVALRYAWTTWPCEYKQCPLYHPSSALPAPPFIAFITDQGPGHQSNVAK
DDE Tn6 FP inh: disrupts Tn6 cyclic peptide binding to fibrin D-Dimer-E complex. 370,000 tested, 0.21% active. inhibition, % at 8.3 µM. AID 720509. P02675. Fibrin DD(E) TRITC-Tn6 fluorescence polarization displacement;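 active means inhibition above a per-campaign cutoff: mean of compounds within control limits plus 3 SD, cut at about 15% in these data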;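 further: 0% = median of all compound wells on the plate and 100% = blocking peptide control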
HTRA1 inhibitor: inhibitors of human serine peptidase HTRA1. 340,000 tested, 0.5% active. recombinant HTRA1, FP-rhodamine activity-based probe, fluorescence polarization. inhibition, % at 5.96 µM; in the data active means inhibition above about 36%;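 further: 0% = enzyme with DMSO and 100% = wells lacking enzyme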
Tn7 DDE FP: inhibitors of Tn7 peptide binding to human fibrin DD(E). P02675. FP displacement of FITC-Tn7 peptide from fibrin DD(E); 0% = median of compound wells per plate. inhibition, % at 8.3 µM. 370,000 tested, 0.13% active. AID 720508;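 active means inhibition above the mean of compounds falling within the control limits plus 3 SD of them, cut at about 14% in these data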;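 further: 0% = plate median of compound wells and 100% = 10 µM Aha-Tn7 peptide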
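Also added: labelled Tn7 tracer, 0.1 µM; Assay system: human fibrin DD(E) protein; Amount: 2 µM fibrin DD(E); Schedule: 10 min compound pre-incubation, 3 h probe incubation at room temperature; Repeats: one replicate per compound; Read-out basis: percent inhibition; Measured by: fluorescence polarization of the labelled Tn7 tracer.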
HTRA1 conf: confirmation of human HTRA1 inhibitors; 1,600 tested, 66% active; inhibition, % at 5.96 µM; recombinant HTRA1, FP-rhodamine activity-based probe, fluorescence polarization; shares compounds with HTRA1 inhibitor;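 active means mean inhibition over three repeats above a set limit taken from the earlier primary screen, cut at about 37% in these data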;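 further: 0% = HTRA1 with DMSO and 100% = wells lacking HTRA1; inhibitors block probe binding so polarization drops and inhibition rises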
ABHD4 confirm: ABHD4 (mouse) inhibition, FP confirmation; AID 720658; shares compounds with ABHD4 inh; 1,800 tested, 55% active; purified mABHD4, FP-Rh probe fluorescence polarization; inhibition, % at 8.92 µM;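 active means mean inhibition across replicates above the hit cutoff set in the primary screen, cut at about 30% in these data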;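 further: 0% = wild-type ABHD4 with DMSO and 100% = catalytically dead S159A mutant with DMSO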
Starred values were filed as active, the others as inactive; nt = no result given. Only some compounds are listed: those with a hit (about 1.8% of all), similar ones and a draw of the others.

SMILES	ABHD4 inh	TCR-CD3 inh	SIAE primary	DDE Tn6 FP inh	HTRA1 inhibitor	Tn7 DDE FP	HTRA1 conf	ABHD4 confirm
COc1ccc(CN(C)CC(=O)Nc2ccccc2C(=O)NC2CC2)cc1	0	-2	2	1	-7	5	nt	nt
Cc1ccc2nc(/C(C#N)=C/c3ccc(O)c(O)c3)[nH]c2c1	55*	11	16	-5	67*	-4	92*	52*
Cc1cc(N(C)C)ccc1N=Nc1ccc2ncccc2c1	45*	-2	3	-6	37*	3	37*	54*
CC1=NN(c2ccc(C(=O)O)cc2)C(=O)/C1=C/c1ccc(-c2ccccc2F)o1	nt	nt	nt	nt	0	nt	nt	nt
Cc1ccc(O)c(N=CC2=C(O)c3ccccc3C2=O)c1	34*	12	-1	-3	44*	-1	76*	46*
Nc1ccc(S(=O)(=O)NN=CC=Cc2ccccc2[N+](=O)[O-])cc1	-2	-1	1	0	-3	-10	nt	nt
COc1cccc(C(=O)Nc2cc3c(cc2N2CCCC2)n(C)c(=O)n3C)c1	8	-1	3	-3	7	-6	nt	nt
CCOC(=O)[C@]12CCCC3=C1N(CCC3)C(=O)[C@@H](CC(=O)N1CCN(C(=O)C3CC3)CC1)C2	3	nt	-4	-2	nt	1	nt	nt
Cc1cc2oc(=O)cc(-c3cc4ccccc4o3)c2cc1O	-30	-4	-37	-4	-35	0	nt	nt
COc1cccc(-c2nc(NCc3ccccc3)c3ccccc3n2)c1O	27	5	0	7	-10	-3	nt	nt
Oc1ccc(/C=N/N(Cc2ccccc2)c2ccccc2)c(O)c1O	34*	10	15	6	68*	4	55*	46*
N#C/C(=C\c1ccc(O)c(O)c1)C(=O)Nc1ccccc1	73*	12	10	4	68*	0	177*	43*
Cc1cccc(NC(=O)Nc2c(-c3ccc(C(F)(F)F)cc3)nc3ncccn23)c1	4	nt	5	-9	nt	6	nt	nt
O=C(CSc1nc2ccccc2o1)N/N=C/c1ccc(O)c(O)c1	34*	13	16	-6	37*	6	66*	29
CC(=NN1CCN(c2ccccn2)CC1)c1ccccc1O	-1	nt	5	2	nt	-2	nt	nt
O=C(NN1C(=O)/C(=C/C=C/c2ccco2)SC1=S)c1ccccc1O	31*	0	10	-3	40*	-9	19	-26
C#CCCCN([C@H](C(=O)OC)C(C)C)S(=O)(=O)c1ccc(F)cc1Br	-7	nt	1	0	nt	-7	nt	nt
Cc1[nH]c(C)c2c(=O)n(Cc3ccccc3Cl)ncc12	7	-1	8	-7	nt	-3	nt	nt
Cc1ccc(O)c(N=Cc2cc(Cc3ccccc3)cc([N+](=O)[O-])c2O)c1	35*	5	-6	-7	58*	-6	61*	16
COC(=O)c1cc(-c2cc(Cl)cc(Cl)c2)c(=O)n2c1CCC2	4	nt	-1	4	nt	7	nt	nt
Oc1cc(Br)ccc1C=Nc1ccc(N2CCCCC2)cc1	36*	5	3	-3	52*	-1	14	13
Cc1ccc(S(=O)(=O)NCc2ccncc2)cc1	-1	4	3	1	0	-3	nt	nt
O=C(O)c1cccc(N/N=C(\N=Nc2ccccc2)c2ccccc2)c1	72*	6	7	1	59*	-6	74*	104*
Oc1cccc(/C=N/N=C/c2cccc(O)c2O)c1O	36*	-4	-12	-15	36*	-1	45*	19

Bioassay records as filed in PubChem BioAssay.
